Data set [1] relates to Plasmodium falciparum. The data set can be described thus: Antimalarial activity against chloroquine-sensitive Plasmodium falciparum NF54 infected in human erythrocytes assessed as reduction of parasitemia level at 20 uM after 1 day by Geimsa staining based light microscopic analysis (reference value: 0.97 +/- 0.1%). More on the design: scale not given: the % may be the effect or the level left. The data set is classed as functional.

The subject of data set [2] is Plasmodium falciparum. The data set can be described thus: Antimalarial activity against chloroquine-sensitive Plasmodium falciparum NF54 infected in human erythrocytes assessed as reduction of parasitemia level at 20 uM after 2 days by Geimsa staining based light microscopic analysis (reference value: 1.21 +/- 0.12%). Type of data set: functional. More on the design: scale not given: the % may be the effect or the level left.

Data set [3] deals with Plasmodium falciparum. In words: Antimalarial activity against chloroquine-sensitive Plasmodium falciparum NF54 infected in human erythrocytes assessed as reduction of parasitemia level at 20 uM after 3 days by Geimsa staining based light microscopic analysis (reference value: 2.55 +/- 0.21%). More on the design: scale not given: the % may be the effect or the level left. Type of data set: functional.

Data set [4] has as its system Plasmodium falciparum. The data set can be described thus: Antimalarial activity against chloroquine-sensitive Plasmodium falciparum NF54 infected in human erythrocytes assessed as reduction of parasitemia level at 20 uM after 4 days by Geimsa staining based light microscopic analysis (reference value: 2.73 +/- 0.16%). Type of data set: functional. More on the design: scale not given: the % may be the effect or the level left.

Data set [5] deals with Plasmodium falciparum. In words: Antimalarial activity against chloroquine-sensitive Plasmodium falciparum NF54 infected in human erythrocytes assessed as inhibition of parasite growth after 72 hrs by Geimsa staining based light microscopic analysis. Type of data set: functional, organism-based. The conditions noted are these: NF54, 72 h.
Data set [6] concerns Plasmodium berghei. In words: Antimalarial activity against […] Plasmodium berghei ANKA infected in C57BL/6 mouse assessed as protection against cerebral malaria at 80 mg/kg, ip administered 3 to 9 days post infection by Geimsa staining based microscopic analysis. Type of data set: functional, organism-based. More on the design: dose 80 mg/kg. The method, boiled down:
(§1)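 Infected C57BL/6 mice were followed over time for blood parasitemia and for survival, with a chloroquine-treated group as reference. Death from cerebral malaria and later death from anemia were recorded separately.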

Data set [7] relates to Plasmodium berghei. In words: Antimalarial activity against […] Plasmodium berghei ANKA infected in C57BL/6 mouse assessed as clearance of parasite from blood of mouse at 80 mg/kg, ip administered 3 to 9 days post infection by Geimsa staining based microscopic analysis. The data set is classed as functional, organism-based. More on the design: dose 80 mg/kg. The method, boiled down: as §1

In data set [8] the test system is Mus musculus. The data set can be described thus: Toxicity in […] Plasmodium berghei ANKA infected C57BL/6 mouse assessed as mortality with anemia at 80 mg/kg, ip administered 3 to 9 days post infection measured on day 10. The data set is classed as organism-based. More on the design: dose 80 mg/kg, route intraperitoneal. The settings on record: in vivo. The method, boiled down: as §1

The subject of data set [9] is Plasmodium falciparum. The data set can be described thus: Antimalarial activity against chloroquine-sensitive Plasmodium falciparum NF54 infected in human erythrocytes assessed as reduction of parasitemia level at 0.032 uM after 1 day by Geimsa staining based light microscopic analysis (reference value: 0.97 +/- 0.1%). The data set is classed as functional. On the set-up: scale not given: the % may be the effect or the level left.

The test system of data set [10] is Plasmodium falciparum. The data set can be described thus: Antimalarial activity against chloroquine-sensitive Plasmodium falciparum NF54 infected in human erythrocytes assessed as reduction of parasitemia level at 0.032 uM after 2 days by Geimsa staining based light microscopic analysis (reference value: 1.21 +/- 0.12%). Type of data set: functional. More on the design: scale not given: the % may be the effect or the level left.

Data set [11] relates to Plasmodium falciparum. The data set can be described thus: Antimalarial activity against chloroquine-sensitive Plasmodium falciparum NF54 infected in human erythrocytes assessed as reduction of parasitemia level at 0.032 uM after 3 days by Geimsa staining based light microscopic analysis (reference value: 2.55 +/- 0.21%). The data set is classed as functional. On the set-up: scale not given: the % may be the effect or the level left.

For data set [12], the system named is Plasmodium falciparum. The data set can be described thus: Antimalarial activity against chloroquine-sensitive Plasmodium falciparum NF54 infected in human erythrocytes assessed as reduction of parasitemia level at 0.032 uM after 4 days by Geimsa staining based light microscopic analysis (reference value: 2.73 +/- 0.16%). Type of data set: functional. On the set-up: scale not given: the % may be the effect or the level left.

In data set [13] the test system is Plasmodium berghei. In words: Antimalarial activity against […] Plasmodium berghei ANKA infected in C57BL/6 mouse assessed as clearance of parasite from blood of mouse at 25 mg/kg, ip administered 3 to 9 days post infection by Geimsa staining based microscopic analysis. Type of data set: functional, organism-based. More on the design: dose 25 mg/kg. The method, boiled down:
as §1

Data set [14] concerns Plasmodium berghei. In words: Antimalarial activity against […] Plasmodium berghei ANKA infected in C57BL/6 mouse assessed as protection against cerebral malaria at 100 mg/kg, ip administered 3 to 9 days post infection by Geimsa staining based microscopic analysis. On the set-up: dose 100 mg/kg. The data set is classed as functional, organism-based. In short, it runs like this:
as §1

Data set [15] deals with Plasmodium berghei. In words: Antimalarial activity against […] Plasmodium berghei ANKA infected in C57BL/6 mouse assessed as clearance of parasite from blood of mouse at 100 mg/kg, ip administered 3 to 9 days post infection by Geimsa staining based microscopic analysis. On the set-up: dose 100 mg/kg. Type of data set: functional, organism-based. In short, it runs like this:
as §1

Data set [16] relates to Mus musculus. The data set can be described thus: Toxicity in […] Plasmodium berghei ANKA infected C57BL/6 mouse assessed as mortality with anemia at 100 mg/kg, ip administered 3 to 9 days post infection measured on day 10. The conditions noted are these: in vivo. More on the design: dose 100 mg/kg, route intraperitoneal. Type of data set: organism-based. The method, boiled down: as §1

Data set [17] deals with Plasmodium falciparum. The data set can be described thus: Antimalarial activity against chloroquine-sensitive Plasmodium falciparum NF54 infected in human erythrocytes assessed as inhibition of parasite growth at 2.5 to 10 uM after 72 hrs by Geimsa staining based light microscopic analysis. Type of data set: functional, organism-based.
Data set [18] concerns Plasmodium falciparum. In words: Antimalarial activity against chloroquine-sensitive Plasmodium falciparum NF54 infected in human erythrocytes assessed as reduction of parasitemia level at 3 uM after 1 day by Geimsa staining based light microscopic analysis (reference value: 0.97 +/- 0.1%). The data set is classed as functional. More on the design: scale not given: the % may be the effect or the level left.

Data set [19] deals with Plasmodium falciparum. In words: Antimalarial activity against chloroquine-sensitive Plasmodium falciparum NF54 infected in human erythrocytes assessed as reduction of parasitemia level at 3 uM after 2 days by Geimsa staining based light microscopic analysis (reference value: 1.21 +/- 0.12%). Type of data set: functional. More on the design: scale not given: the % may be the effect or the level left.

Data set [20] concerns Plasmodium falciparum. In words: Antimalarial activity against chloroquine-sensitive Plasmodium falciparum NF54 infected in human erythrocytes assessed as reduction of parasitemia level at 3 uM after 3 days by Geimsa staining based light microscopic analysis (reference value: 2.55 +/- 0.21%). The data set is classed as functional. More on the design: scale not given: the % may be the effect or the level left.

Data set [21] deals with Plasmodium falciparum. The data set can be described thus: Antimalarial activity against chloroquine-sensitive Plasmodium falciparum NF54 infected in human erythrocytes assessed as reduction of parasitemia level at 3 uM after 4 days by Geimsa staining based light microscopic analysis (reference value: 2.73 +/- 0.16%). The data set is classed as functional. On the set-up: scale not given: the % may be the effect or the level left.

In data set [22] the test system is Plasmodium falciparum. The data set can be described thus: Antimalarial activity against chloroquine-sensitive Plasmodium falciparum NF54 infected in human erythrocytes assessed as reduction of parasitemia level at 10 uM after 1 day by Geimsa staining based light microscopic analysis (reference value: 0.97 +/- 0.1%). More on the design: scale not given: the % may be the effect or the level left. Type of data set: functional.

The subject of data set [23] is Plasmodium falciparum. The data set can be described thus: Antimalarial activity against chloroquine-sensitive Plasmodium falciparum NF54 infected in human erythrocytes assessed as reduction of parasitemia level at 10 uM after 2 days by Geimsa staining based light microscopic analysis (reference value: 1.21 +/- 0.12%). Type of data set: functional. More on the design: scale not given: the % may be the effect or the level left.

Data set [24] deals with Plasmodium falciparum. In words: Antimalarial activity against chloroquine-sensitive Plasmodium falciparum NF54 infected in human erythrocytes assessed as reduction of parasitemia level at 10 uM after 3 days by Geimsa staining based light microscopic analysis (reference value: 2.55 +/- 0.21%). The data set is classed as functional. More on the design: scale not given: the % may be the effect or the level left.

Data set [25] has as its system Plasmodium falciparum. The data set can be described thus: Antimalarial activity against chloroquine-sensitive Plasmodium falciparum NF54 infected in human erythrocytes assessed as reduction of parasitemia level at 10 uM after 4 days by Geimsa staining based light microscopic analysis (reference value: 2.73 +/- 0.16%). More on the design: scale not given: the % may be the effect or the level left. Type of data set: functional.

Data set [26] concerns Plasmodium berghei. The data set can be described thus: Antimalarial activity against […] Plasmodium berghei ANKA infected in C57BL/6 mouse assessed as clearance of parasite from blood of mouse at 150 mg/kg, ip administered 3 to 9 days post infection measured on day 5 to 7 by Geimsa staining based microscopic analysis. Type of data set: functional, organism-based. More on the design: dose 150 mg/kg. The method, boiled down: as §1

The source made the active and inactive calls. The calls are words filed in the database; no cut-off is given here.

As for `Oc1ccc2ccccc2c1-c1cc2nc3ccccc3nc2c2ccccc12`, the Activity with Plasmodium falciparum [1] is listed as 0.23%; in the data set with Plasmodium falciparum [2], 0.07%; in the data set with Plasmodium falciparum [3] it was 0.02%; in the data set on Plasmodium falciparum [4] it was 0%; in the data set on Mus musculus [8] it was “Toxic”. In the data set with Plasmodium falciparum [5], the IC50 came out at 4.11 µM. Moreover, in the data set on Plasmodium berghei [6], the result was Active. Further, the outcome in the data set on Plasmodium berghei [7] was inactive.
`CCN(CC)CCCC(C)Nc1ccnc2cc(Cl)ccc12` (stereo not drawn) [CHLOROQUINE]: the Activity was 0.06% in the data set on Plasmodium falciparum [9], 0% in the data set with Plasmodium falciparum [10], 0% in the data set with Plasmodium falciparum [11] and 0% in the data set on Plasmodium falciparum [12]. Besides, in the data set with Plasmodium berghei [13], the result was inactive.
Regarding `Oc1ccc2ccccc2c1-c1cc2nc3cc(Cl)c(Cl)cc3nc2c2ccccc12`, the Activity in the data set with Plasmodium falciparum [1] is reported as 0.14%; in the data set with Plasmodium falciparum [2], 0.01%; with Plasmodium falciparum [3], 0%; with Plasmodium falciparum [4] it was 0%; in the data set with Mus musculus [16] it was “Toxic”. Besides, in the data set with Plasmodium falciparum [5], the IC50 was found to be 5.05 µM. Moreover, the outcome in the data set with Plasmodium berghei [14] was Active. Besides, the outcome in the data set with Plasmodium berghei [15] was inactive.
As for `Oc1ccc2ccccc2c1-c1cc2nc3ncccc3nc2c2ccccc12`, the Activity in the data set with Plasmodium falciparum [1] is recorded as 0.04%; in the data set with Plasmodium falciparum [2], 0%; with Plasmodium falciparum [3], 0%; with Plasmodium falciparum [4] it was 0%; with Mus musculus [16], “Toxic”. Moreover, the IC50 in the data set with Plasmodium falciparum [5] worked out at 5.23 µM. Further, the outcome in the data set with Plasmodium berghei [14] was Active. In the data set with Plasmodium berghei [15], the result was inactive.
For the molecule `O=C(O)c1cnc2cc(-c3c(O)ccc4ccccc34)c3ccccc3c2n1`, in the data set with Plasmodium falciparum [17], the inhibition result was “inactive”.
`Oc1c(-c2cc3nc4ccccc4nc3c3ccccc23)ccc2ccccc12`: the Activity with Plasmodium falciparum [18] turned out to be 0.27%; in the data set on Plasmodium falciparum [19], 0.11%; in the data set with Plasmodium falciparum [20], 0.02%; in the data set on Plasmodium falciparum [21], 0%. Further, the IC50 with Plasmodium falciparum [5] turned out to be 0.88 µM.
In the case of `Nc1nnc2cc(-c3c(O)ccc4ccccc34)c3ccccc3c2n1`, the inhibition result with Plasmodium falciparum [17] is “inactive”.
On the same count and under the same terms, for `O=C(O)c1cnc2cc(-c3ccc4ccccc4c3O)c3ccccc3c2n1` the value was “inactive”; for `O=C1C=C(c2ccc3ccccc3c2O)c2ccccc2C1=O`, “inactive”; for `Oc1c(-c2cc3nc4ncccc4nc3c3ccccc23)ccc2ccccc12`, “inactive”.
On the same count and under the same terms, for `Oc1ccc2ccccc2c1-c1cc2c(c3ccccc13)=NC1(CCCCC1)N=2` the value was “inactive”.
Consider `O/N=C1/C=C(c2c(O)ccc3ccccc23)c2ccccc2/C1=N/O`, for which the Activity in the data set on Plasmodium falciparum [22] worked out at 0.94%; in the data set on Plasmodium falciparum [23], 0.2%; in the data set on Plasmodium falciparum [24] it was 0.04%; in the data set with Plasmodium falciparum [25], 0%. Further, the IC50 in the data set on Plasmodium falciparum [5] was determined as 3.73 µM.
In the case of `Oc1c(-c2cc3nc4c(O)nc(S)nc4nc3c3ccccc23)ccc2ccccc12`, the inhibition result with Plasmodium falciparum [17] is “inactive”.
Consider `Oc1ccc2cc(Br)ccc2c1-c1cc2nc3ccccc3nc2c2ccc(Br)cc12`, for which the Activity with Plasmodium falciparum [22] was determined as 0.14%; in the data set with Plasmodium falciparum [23], 0.01%; in the data set with Plasmodium falciparum [24], 0%; with Plasmodium falciparum [25], 0%. Moreover, in the data set on Plasmodium falciparum [5], the IC50 was found to be 0.64 µM. In the data set with Plasmodium berghei [26], the outcome was Active.
On to `Oc1ccc2ccccc2c1-c1cc2nc3c(O)nc(S)nc3nc2c2ccccc12`, for which the inhibition entry in the data set with Plasmodium falciparum [17] was “inactive”.
As to `Oc1c(-c2cc3nc4cc(Cl)c(Cl)cc4nc3c3ccccc23)ccc2ccccc12`, the Activity is recorded as 0.17% in the data set on Plasmodium falciparum [18], 0.15% with Plasmodium falciparum [19], 0% in the data set with Plasmodium falciparum [20] and 0% in the data set on Plasmodium falciparum [21]. For the same molecule, the IC50 with Plasmodium falciparum [5] is 0.51 µM.

The record behind these values is ChEMBL document CHEMBL1800050, “A new class of phenazines with activity against a chloroquine resistant Plasmodium falciparum strain and antimicrobial activity” (J Med Chem, 2011).
